Lmaj promast: reduces viability of Leishmania major promastigotes; actives 9% (n = 200,000); resazurin fluorescence viability; inhibition, % at 10 µM; AID 1063; in the data active means inhibition above about 50%;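 further: promastigotes grown with compound for 44 hours at 28 °C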
Hsp70 activator: switches on Hsp70 transcription. activation, % at 10 µM. actives 0.04% (n = 200,000). AID 1203. HeLa Hsp70 promoter luciferase reporter, luminescence; scaled: vehicle 0, proteasome-inhibitor control 100%;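 active means activation above the mean across all tested compounds plus 3 SD, cutoff set per campaign, cut at about 5.5% in these data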;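 further: 100% = MG132 at 30 µM as the positive control and 0% = DMSO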
HSF-1 act: increases HSF-1 driven luciferase reporter signal; NIH3T3-HGL HSF-1 luciferase reporter, MG132, 8 h; 100% = twice DMSO control signal; actives 1.7% (n = 300,000); AID 504408; activation, % at 9 µM;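 active means mean replicate activation of at least 50% with a set share of replicates each reaching 50%; inconclusive means only one of those two conditions met; inactive means mean below 50% and too few replicates reaching it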;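 further: 0% = median of the neutral control wells and 100% = twice that signal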
T cruzi repl: blocks replication of Trypanosoma cruzi; T. cruzi beta-gal in NIH3T3, luminescence, 90 h; inhibition, % (no concentration beside the values); actives 1.4% (n = 300,000); AID 1885;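 active means mean inhibition across valid replicates above about 55%, limit read from the data; inconclusive means mean below that limit but half or more replicates reach it; inactive means mean below it, under half of replicates reach it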;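 further: signal also drops with host cell toxicity which is not excluded here; 0% = plate median of DMSO wells and 100% = zero luminescence signal; higher percent means less beta-gal luminescence so fewer parasites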
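Test system: β-gal T. cruzi (Tulahuen C4) inside NIH/3T3 cells / Quantity: 5,000 cells/well / Measured by: luminescence from GalScreen with 0.05% NP40, read after 60 min / Medium: DMEM plus 2% FBS / Measure: parasite load inhibition, % / Reagent: Tulahuen C4 trypomastigotes, 5000/well / Schedule: co-culture of at least 90 h after 3 h attachment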
HSF1 inh: HSF1 inhibition | activity change, negative = inhibition, % at 7.5 µM (by protocol) | AID 2098 | NIH3T3-HGL HSE-luciferase, MG132-induced, luminescence 8 h; hits give low values | actives 0.77% (n = 300,000);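 active means more than half of replicate wells show activity change below -50%, luminescence cut by over half; inconclusive means some wells, but at most half, below -50%; inactive means no replicate well below -50%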;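 further: luciferase reports HSF-1 transcriptional activity via heat shock element; 0% = median of DMSO wells and -100% = zero luminescence signal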
Numbers without * were called inactive. Only a selection was taken, and hits are over-represented in it overall.

Screening COc1cc(CNC2CCCC2)cc(OC)c1 returned Lmaj promast 0, Hsp70 activator 0, HSF-1 act 59*, T cruzi repl -35 and HSF1 inh 28.
`COc1ccc(OCCOC(=O)c2cccs2)cc1` gave Lmaj promast -2, Hsp70 activator 0, HSF-1 act 63*, T cruzi repl -3 and HSF1 inh 18.
For CC1(C)CC(=O)C(C=Nc2ccc3[nH]ncc3c2)=C(O)C1 the results were Lmaj promast 1, Hsp70 activator 0, HSF-1 act 15, T cruzi repl -18 and HSF1 inh 10.
For CN(C)CCCNc1oc(-c2ccc(Cl)cc2)nc1C#N the results were Lmaj promast 83*, Hsp70 activator 0, HSF-1 act 0, T cruzi repl 3 and HSF1 inh -2.
`CC1(C)CC(=O)c2c(nc(SCC(=O)Nc3nsc(-c4ccccc4)n3)c(C#N)c2-c2ccccc2)C1` gave Lmaj promast 69*, Hsp70 activator -1, HSF-1 act 9, T cruzi repl 36 and HSF1 inh -1.
`C=CCNC(=S)N/N=C(\C)c1ccccn1` gave Lmaj promast 100*, Hsp70 activator 0, HSF-1 act -7, T cruzi repl 54 and HSF1 inh -8.
For CN(c1ccc(C(=O)N/N=C/c2cccc([N+](=O)[O-])c2)cc1)S(=O)(=O)c1ccccc1 the results were HSF-1 act 20, T cruzi repl 6 and HSF1 inh 8.
For CC(C)c1nn2c(=O)cc(COc3cccc(NC(=O)c4ccco4)c3)nc2s1 the results were HSF-1 act 9, T cruzi repl 4 and HSF1 inh 5.
Screening CCOc1ccc(-c2cn3ccccc3n2)cc1[N+](=O)[O-] returned Lmaj promast 2, Hsp70 activator 0, HSF-1 act 55*, T cruzi repl -6 and HSF1 inh 24.
CC(C)(C)CC(=O)NC(=S)NCc1ccco1 was read as Lmaj promast 3, Hsp70 activator 0, HSF-1 act -5, T cruzi repl 2 and HSF1 inh -10.
For CCN(CC)S(=O)(=O)c1cc(NC(=O)COC(=O)c2sc3ccccc3c2Cl)ccc1C the results were Lmaj promast 50*, Hsp70 activator 0, HSF-1 act -26, T cruzi repl 7 and HSF1 inh -17.
COc1ccc(OC)c(Nc2nc3ccc(C)cc3n3cnnc23)c1 was read as HSF-1 act 74*, T cruzi repl 24 and HSF1 inh 19.
CCOc1ccc(-n2c(SCc3ccc(C(=O)OC)o3)nc3c(c2=O)SCC3)cc1 was read as Lmaj promast 83* and Hsp70 activator 0.
`O=C(Cc1ccc(Cl)cc1)N/N=C1\CCCc2ccccc21` gave Lmaj promast 3, Hsp70 activator 0, HSF-1 act 37, T cruzi repl -26 and HSF1 inh 12.
For Cc1ccc(-c2nn(-c3ccccc3)cc2C(=O)NCCCN2CCOCC2)cc1 the results were HSF-1 act 15, T cruzi repl 14 and HSF1 inh 0.
Screening CC1=CC(=O)c2ccccc2C1=O returned Lmaj promast -1, Hsp70 activator 0, HSF-1 act 3, T cruzi repl -1 and HSF1 inh -2.
O=C(Cn1cnc([N+](=O)[O-])n1)N/N=C/c1ccccc1O was read as Lmaj promast 100*, Hsp70 activator 0, HSF-1 act -6, T cruzi repl 23 and HSF1 inh -1.
`CC(C)(C)OC(=O)COc1cc(OCC(=O)OC(C)(C)C)c2c(=O)cc(-c3ccccc3)oc2c1` gave Lmaj promast 50* and Hsp70 activator -1.
For Cc1ccc2c(C)c(C(=O)N(Cc3ccccc3)C3CCS(=O)(=O)C3)oc2c1 (stereo not given) the results were HSF-1 act -14, T cruzi repl 28 and HSF1 inh -6.
For CN(C)c1ccc(C(=O)/C=C/c2ccc(Br)cc2)cc1 the results were Lmaj promast 90*, Hsp70 activator 0, HSF-1 act inconclusive, T cruzi repl 6 and HSF1 inh 30.
For CCOc1ccc(C(=O)CCC(=O)N(CC)CC(=O)Nc2c(F)cccc2F)cc1 the results were HSF-1 act -5, T cruzi repl -5 and HSF1 inh 3.
Screening CCCCC(=O)NC(c1cccc([N+](=O)[O-])c1)c1c(OC(C)=O)ccc2ccccc12 (stereo not given) returned Lmaj promast 89*, Hsp70 activator 0, HSF-1 act 23, T cruzi repl 37 and HSF1 inh 15.
`CCCNCc1cc(OC)c(OCc2ccccc2)cc1Br` gave Lmaj promast 38, Hsp70 activator 0, HSF-1 act 13, T cruzi repl 4 and HSF1 inh 2.
Screening Cc1nnc(SCC(=O)N(Cc2ccccc2)C(C)(C)C)[nH]c1=O returned Lmaj promast 4, Hsp70 activator 0, HSF-1 act -6, T cruzi repl -3 and HSF1 inh -14.
`COc1cccc(-n2nnnc2S(C)(=O)=O)c1` gave Lmaj promast 97*, Hsp70 activator 0, HSF-1 act 325*, T cruzi repl 49 and HSF1 inh 256.
For Cc1cc(Br)cnc1NC(=S)Nc1ccc(F)cc1F the results were Lmaj promast -4, Hsp70 activator 0, HSF-1 act 3, T cruzi repl 3 and HSF1 inh -7.
For Cc1cc(OCC(=O)NCCCN2CCOCC2)cc(C)c1Cl the results were Lmaj promast 71*, Hsp70 activator 0, HSF-1 act -6, T cruzi repl 16 and HSF1 inh -5.
`OC(COc1ccc(OCC(O)CN2CCCCC2)cc1)CN1CCCCC1` (stereo not given) gave HSF-1 act 6, T cruzi repl 5 and HSF1 inh -7.
For Cc1ccc(Cn2cc(S(=O)(=O)c3ccc(Cl)cc3)c(=O)c3cc(F)ccc32)cc1 the results were Lmaj promast 23, Hsp70 activator 0, HSF-1 act 79*, T cruzi repl 25 and HSF1 inh 41.
For COc1ccc2c(CC(=O)Nc3ccc(OC)c(NS(=O)(=O)c4ccc(F)cc4)c3)coc2c1 the results were Lmaj promast 57*, Hsp70 activator 0, HSF-1 act 10, T cruzi repl -30 and HSF1 inh 6.
Screening CCn1c2ccccc2c2cc(C3C(C#N)=C(N)Oc4n[nH]c(COC)c43)ccc21 (stereo not given) returned Lmaj promast 89*, Hsp70 activator 0, HSF-1 act 37, T cruzi repl -14 and HSF1 inh 22.
`CCOC(=O)C1CCN(S(=O)(=O)c2cc(Cl)c(C)cc2OC)CC1` gave Lmaj promast 91*, Hsp70 activator 0, HSF-1 act 1, T cruzi repl -16 and HSF1 inh 9.
Oc1ccc(/C=N/Nc2ccc(C(F)(F)F)cn2)cc1 was read as Lmaj promast 28, Hsp70 activator 0, HSF-1 act 86*, T cruzi repl 8 and HSF1 inh 45.
